# Data reported in PubChem BioAssay.
# The source made the active and inactive calls.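 Rule for the calls: active = GFP response above 150% of the DMSO control; inconclusive = Fewer than 70 cells counted for a yeast strain; inactive = the rest.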
# Test: yeast TOR pathway reporter LAP4-GFP change – cell-based, cherry picks, flow cytometry, mother/daughter gates, confirmation (AID 2271);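 note: ratio of sample to DMSO plate mean so 100% equals DMSO level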
# Settings: S. cerevisiae LAP4-GFP strain, 3 h, measured here: daughter cell gate response, at 10 µM, stronger effect = higher value, 100 means same as DMSO control
# Procedure, shortened: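 material = Alexa 633-stained baker's yeast GFP-fusion strain | amount = 0.2 OD600 cells | schedule = 30 °C, 3 h compound incubation, rotating | signal = GFP by flow cytometry | measure = per-gate (all, mother, daughter) GFP response vs DMSO | controls = positive rapamycin (400 ng/mL), negative DMSO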
row,SMILES,GFP response relative to DMSO
1,O=C1c2ccsc2SCCN1Cc1ccccc1,109%
2,CCCOc1ccc(C(=O)NNC(=S)NC(=O)c2ccco2)cc1,148%
3,CCc1c2ccccc2nn1-c1ccccc1C(=O)C(C)=O,101%
4,Cc1c(Br)cc(C(=O)O)c(C)c1C,101%
5,CSC1=NS(=O)(=O)c2c(C)nn(C)c2S1,159%
6,O=S(=O)(c1ccc(Cl)cc1)c1ccccn1,96%
7,COc1cccc(C(=O)/C=C/c2ccc(SC)cc2)c1,104%
8,Cc1ccc(N2C(=O)CC(Sc3ncn[nH]3)C2=O)cc1C (stereo not given),133%
9,O=C(NCc1ccccn1)c1cc(-c2ccc(Cl)cc2)oc1C(F)(F)F,106%
10,O=C(CSc1cccc[n+]1[O-])c1cc2ccccc2o1,126%
11,S=c1[nH]nc(NCCCN2CCOCC2)s1,101%
12,Cc1cccc(N=c2c([N+](=O)[O-])nn(-c3ccc(Cl)cc3)n2O)c1,104%
13,COc1ccc(CCN2C(=O)c3cccc4cccc(c34)C2=O)cc1OC,99.1%
14,COc1ccc(C(=O)NC(=S)Nc2ccc(CN3CCOCC3)cc2)cc1,99.1%
15,CCOc1ccccc1N1CCN(C(=O)c2ccccc2)CC1,101%
16,CCOC(=O)C(=Cc1ccc(F)cc1)C(=O)OCC,102%
17,O=C(O)c1ccn2c(C(=O)c3ccccc3)c(-c3ccccc3)cc2c1,112%
18,CCc1nnc(N2C(=O)c3cccc4cccc(c34)C2=O)s1,92.9%
19,CC1CCCN(CCCNC(=O)C2CCN(S(=O)(=O)N3CCC4(CC3)OCCO4)CC2)C1 (stereo not given),97.6%
20,COc1ccccc1NC(=O)c1ccc(N)cc1,102%

# Same assay, conditions: S. cerevisiae LAP4-GFP strain, 3 h, measured here: mother cell gate response, at 10 µM, stronger effect = higher value, 100 means same as DMSO control
row,SMILES,GFP response relative to DMSO
1,CSc1nc2ccc(S(=O)(=O)N3CCCC3)cc2s1,140%
2,O=C1c2cccc3c([N+](=O)[O-])ccc(c23)C(=O)N1CCc1ccccn1,156%
3,COc1ccc(N=Cc2nc(-c3ccccc3)oc2OC(=O)c2ccccc2)cc1,111%
4,CS(=O)(=O)Nc1ccc(C2=NN(S(C)(=O)=O)C(c3ccccc3)C2)cc1 (stereo not given),129%
5,Nc1cccc(C(=O)Nc2ccccc2Cl)c1,98.3%
6,CCN(CC)c1ccc(/C=C/c2cccc[n+]2C)c(OC)c1,116%
7,O=C(N/N=C/c1cccc(Oc2ccccc2)c1)c1ccncc1,108%
8,N/C(Cc1ccc(Cl)cc1Cl)=N\OC(=O)c1ccccc1,213%
9,CCC(=O)N/C(N)=N/c1nc2ccccc2o1,112%
10,Cc1cccc2nc(-c3cccnc3)c(NCCC(C)C)n12,92.1%
11,CCOc1ccc(C(Nc2cccnc2)c2cc(Cl)c3cccnc3c2O)cc1 (stereo not given),170%
12,Nc1cccnc1S(=O)(=O)c1ccccc1,95.2%
13,O=C1ON=C(c2ccccc2)/C1=C/c1ccco1,161%
14,COc1cc(NC(=O)c2c(OC)cccc2OC)ccc1NC(=O)c1cc2ccccc2o1,108%
15,Cc1cc(NC(=O)c2cc3ccccc3o2)ccc1NC(=O)c1ccccc1,96.1%
16,Clc1cccc(Cn2ncc3ccccc32)c1,103%
17,Cc1ccccc1NC(=O)CC1SC(=O)N(c2ccccc2)C1=O (stereo not given),133%
18,CCOC(=O)c1sc(NC(=O)CN2C(=O)c3cccc4cccc(c34)C2=O)nc1C,87.6%
19,COc1ccc(C(=O)Nc2cccc(C)c2)cc1,107%
20,COc1ccc(C2CC(c3cccs3)=NN2S(=O)(=O)c2ccc(C)cc2)cc1 (stereo not given),107%

row,SMILES,GFP response relative to DMSO
1,O=C1c2ccsc2SCCN1Cc1ccccc1,114%
2,CCCOc1ccc(C(=O)NNC(=S)NC(=O)c2ccco2)cc1,167%
3,CCc1c2ccccc2nn1-c1ccccc1C(=O)C(C)=O,102%
4,Cc1c(Br)cc(C(=O)O)c(C)c1C,102%
5,CSC1=NS(=O)(=O)c2c(C)nn(C)c2S1,152%
6,O=S(=O)(c1ccc(Cl)cc1)c1ccccn1,93.4%
7,COc1cccc(C(=O)/C=C/c2ccc(SC)cc2)c1,103%
8,Cc1ccc(N2C(=O)CC(Sc3ncn[nH]3)C2=O)cc1C (stereo not given),140%
9,O=C(NCc1ccccn1)c1cc(-c2ccc(Cl)cc2)oc1C(F)(F)F,102%
10,O=C(CSc1cccc[n+]1[O-])c1cc2ccccc2o1,137%
11,S=c1[nH]nc(NCCCN2CCOCC2)s1,102%
12,Cc1cccc(N=c2c([N+](=O)[O-])nn(-c3ccc(Cl)cc3)n2O)c1,114%
13,COc1ccc(CCN2C(=O)c3cccc4cccc(c34)C2=O)cc1OC,97.3%
14,COc1ccc(C(=O)NC(=S)Nc2ccc(CN3CCOCC3)cc2)cc1,99.4%
15,CCOc1ccccc1N1CCN(C(=O)c2ccccc2)CC1,103%
16,CCOC(=O)C(=Cc1ccc(F)cc1)C(=O)OCC,111%
17,O=C(O)c1ccn2c(C(=O)c3ccccc3)c(-c3ccccc3)cc2c1,116%
18,CCc1nnc(N2C(=O)c3cccc4cccc(c34)C2=O)s1,94.4%
19,CC1CCCN(CCCNC(=O)C2CCN(S(=O)(=O)N3CCC4(CC3)OCCO4)CC2)C1 (stereo not given),96.1%
20,COc1ccccc1NC(=O)c1ccc(N)cc1,100%

# Test: TOR pathway reporter MEP2-GFP, retest of hits – S. cerevisiae, flow cytometry GFP, cherry picks, confirmation (AID 2272);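 note: ratio of well signal to plate DMSO mean so 100% equals DMSO level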
# Settings: S. cerevisiae MEP2-GFP strain, 3 h, at 10 µM, stronger effect = higher value
row,SMILES,GFP response vs DMSO
1,CSc1nc2ccc(S(=O)(=O)N3CCCC3)cc2s1,95.7% (inactive)
2,O=C1c2cccc3c([N+](=O)[O-])ccc(c23)C(=O)N1CCc1ccccn1,286% (active)
3,COc1ccc(N=Cc2nc(-c3ccccc3)oc2OC(=O)c2ccccc2)cc1,94.4% (inactive)
4,CS(=O)(=O)Nc1ccc(C2=NN(S(C)(=O)=O)C(c3ccccc3)C2)cc1 (stereo not given),157% (inactive)
5,Nc1cccc(C(=O)Nc2ccccc2Cl)c1,100% (inactive)
6,CCN(CC)c1ccc(/C=C/c2cccc[n+]2C)c(OC)c1,137% (inactive)
7,O=C(N/N=C/c1cccc(Oc2ccccc2)c1)c1ccncc1,103% (inactive)
8,N/C(Cc1ccc(Cl)cc1Cl)=N\OC(=O)c1ccccc1,125% (inactive)
9,CCC(=O)N/C(N)=N/c1nc2ccccc2o1,109% (inactive)
10,Cc1cccc2nc(-c3cccnc3)c(NCCC(C)C)n12,107% (inactive)
11,CCOc1ccc(C(Nc2cccnc2)c2cc(Cl)c3cccnc3c2O)cc1 (stereo not given),122% (inactive)
12,Nc1cccnc1S(=O)(=O)c1ccccc1,100% (inactive)
13,O=C1ON=C(c2ccccc2)/C1=C/c1ccco1,141% (inactive)
14,COc1cc(NC(=O)c2c(OC)cccc2OC)ccc1NC(=O)c1cc2ccccc2o1,102% (inactive)
15,Cc1cc(NC(=O)c2cc3ccccc3o2)ccc1NC(=O)c1ccccc1,102% (inactive)
16,Clc1cccc(Cn2ncc3ccccc32)c1,92% (inactive)
17,Cc1ccccc1NC(=O)CC1SC(=O)N(c2ccccc2)C1=O (stereo not given),112% (inactive)
18,CCOC(=O)c1sc(NC(=O)CN2C(=O)c3cccc4cccc(c34)C2=O)nc1C,100% (inactive)
19,COc1ccc(C(=O)Nc2cccc(C)c2)cc1,108% (inactive)
20,COc1ccc(C2CC(c3cccs3)=NN2S(=O)(=O)c2ccc(C)cc2)cc1 (stereo not given),104% (inactive)

row,SMILES,GFP response vs DMSO
1,O=C1c2ccsc2SCCN1Cc1ccccc1,94.1% (inactive)
2,CCCOc1ccc(C(=O)NNC(=S)NC(=O)c2ccco2)cc1,137% (inactive)
3,CCc1c2ccccc2nn1-c1ccccc1C(=O)C(C)=O,103% (inactive)
4,Cc1c(Br)cc(C(=O)O)c(C)c1C,94.7% (inactive)
5,CSC1=NS(=O)(=O)c2c(C)nn(C)c2S1,110% (inactive)
6,O=S(=O)(c1ccc(Cl)cc1)c1ccccn1,101% (inactive)
7,COc1cccc(C(=O)/C=C/c2ccc(SC)cc2)c1,100% (inactive)
8,Cc1ccc(N2C(=O)CC(Sc3ncn[nH]3)C2=O)cc1C (stereo not given),109% (inactive)
9,O=C(NCc1ccccn1)c1cc(-c2ccc(Cl)cc2)oc1C(F)(F)F,100% (inactive)
10,O=C(CSc1cccc[n+]1[O-])c1cc2ccccc2o1,109% (inactive)
11,S=c1[nH]nc(NCCCN2CCOCC2)s1,103% (inactive)
12,Cc1cccc(N=c2c([N+](=O)[O-])nn(-c3ccc(Cl)cc3)n2O)c1,102% (inactive)
13,COc1ccc(CCN2C(=O)c3cccc4cccc(c34)C2=O)cc1OC,101% (inactive)
14,COc1ccc(C(=O)NC(=S)Nc2ccc(CN3CCOCC3)cc2)cc1,99% (inactive)
15,CCOc1ccccc1N1CCN(C(=O)c2ccccc2)CC1,102% (inactive)
16,CCOC(=O)C(=Cc1ccc(F)cc1)C(=O)OCC,100% (inactive)
17,O=C(O)c1ccn2c(C(=O)c3ccccc3)c(-c3ccccc3)cc2c1,94.1% (inactive)
18,CCc1nnc(N2C(=O)c3cccc4cccc(c34)C2=O)s1,108% (inactive)
19,CC1CCCN(CCCNC(=O)C2CCN(S(=O)(=O)N3CCC4(CC3)OCCO4)CC2)C1 (stereo not given),96.2% (inactive)
20,COc1ccccc1NC(=O)c1ccc(N)cc1,99.5% (inactive)
